Laboratory results as given in ChEMBL document CHEMBL4732199, “Potent and orally bioavailable CDK8 inhibitors: Design, synthesis, structure-activity relationship analysis and biological evaluation” (Eur J Med Chem, 2021).
pKi: −log10 of the molar value.

Experiments:
[1] = Cmax in Sprague-Dawley rat at 5 mg/kg, iv measured up to 24 hrs by LC-MS/MS analysis; format: ADME, organism-based; set-up: route intravenous, dose 5 mg/kg, time <=24; conditions: in vivo
MCF7 = experiment: Growth inhibition human MCF7 cells after 72 hrs by resazurin or MTT assay; format: functional
How it was run: (§1)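 Tumour cell lines kept in RPMI-1640, DMEM or MEM with 10% FBS at 37 °C, 5% CO2, mycoplasma-free. Exposure lasted 72 h. Viability was read by MTT for adherent solid-tumour lines and by resazurin for suspension leukaemia lines. GI50 came from nonlinear regression, given as mean ± standard deviation of at least two replicates unless stated otherwise.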

[2] = Toxicity in BALB/c mouse assessed as increase in dead splenocytes at 70 mg/kg, po administered once daily for 7 days and measured on day 15 by flow cytometric analysis; format: organism-based; conditions: in vivo, 168 h, time 7 day
HL-60 = experiment: Growth inhibition human HL-60 cells after 72 hrs by resazurin or MTT assay; format: functional; how it was run: as §1
HCT-116 = experiment: Growth inhibition human HCT-116 cells after 72 hrs by resazurin or MTT assay; format: functional; how it was run: as §1
[3] = Oral bioavailability in Sprague-Dawley rat at 20 mg/kg measured up to 24 hrs by LC-MS/MS analysis; format: ADME, organism-based; conditions: in vivo
[4] = Toxicity in BALB/c mouse assessed as increase in number of alveolar macrophages at 70 mg/kg, po administered once daily for 7 days and measured on day 15; format: organism-based; conditions: in vivo, 168 h, time 7 day
[5] = Toxicity in BALB/c mouse assessed as destruction of vessel walls at 70 mg/kg, po administered once daily for 7 days and measured on day 15; format: organism-based; conditions: in vivo, 168 h, time 7 day
T47D = experiment: Growth inhibition human T47D cells after 72 hrs by resazurin or MTT assay; format: functional; how it was run: as §1
[6] = biological target: Glycogen synthase kinase-3 alpha (Homo sapiens, UniProt P49840); experiment: Inhibition of human GSKalpha S449A mutant (2 to 3nd residues) using YRRAAVPPSPSLSRHSSPHQS(p) EDEEE as substrate incubated for 40 mins in presence of [gamma-33P]-ATP by scintillation counting method
How it was run: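 Outsourced radioisotope (HotSpot) kinase assay run by a contract lab, with ATP at the kinase's Km(ATP). The IC50 was converted to an apparent Ki by the Cheng-Prusoff equation, Ki = IC50/(1+[ATP]/Km(ATP)), using the experimentally determined Km(ATP).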

Kasumi 1 = experiment: Growth inhibition human Kasumi-1 cells after 72 hrs by resazurin or MTT assay; format: functional; how it was run: as §1
CDK8/Cyclin C = CDK8/Cyclin C (Homo sapiens, UniProt P49336); experiment: Inhibition of CDK8/cyclin C (unknown origin) using RBER-IRStide as substrate incubated for 60 mins in presence of [gamma33P]ATP by scintillation counting method; format: protein-complex assay
U-937 = experiment: Growth inhibition human U-937 cells after 72 hrs by resazurin or MTT assay; format: functional; how it was run: as §1
MDA-MB-453 = experiment: Growth inhibition human MDA-MB-453 cells after 72 hrs by resazurin or MTT assay; format: functional; how it was run: as §1
[7] = AUC in Sprague-Dawley rat at 20 mg/kg, po measured up to 24 hrs by LC-MS/MS analysis; format: ADME, organism-based; set-up: route oral, dose 20 mg/kg, time <=24; conditions: in vivo
[8] = Clearance in Sprague-Dawley rat at 5 mg/kg, iv measured up to 24 hrs by LC-MS/MS analysis; format: ADME, organism-based; conditions: in vivo
[9] = Toxicity in BALB/c mouse assessed as vasculitis in blood vessels at 70 mg/kg, po administered once daily for 7 days and measured on day 15; format: organism-based; conditions: in vivo, 168 h, time 7 day
MV4-11 = experiment: Growth inhibition of human MV4-11 cells after 72 hrs by resazurin staining based assay; format: functional
How it was run: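 MV4-11 leukaemia cells grown in medium with 10% FBS at 37 °C, 5% CO2. Growth was read by a 72-h resazurin viability assay. GI50 was obtained by nonlinear regression and reported as mean ± standard deviation of at least two replicates.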

[10] = Toxicity in BALB/c mouse assessed as macrophages at 70 mg/kg, po administered once daily for 7 days and measured on day 15 by flow cytometric analysis; format: organism-based; conditions: in vivo, 168 h, time 7 day
KG-1a = experiment: Growth inhibition human KG-1a cells after 72 hrs by resazurin or MTT assay; format: functional; how it was run: as §1
[11] = Toxicity in BALB/c mouse assessed as interstitial pneumonitis in lung at 70 mg/kg, po administered once daily for 7 days and measured on day 15; format: organism-based; conditions: in vivo, 168 h, time 7 day
[12] = Tmax in Sprague-Dawley rat at 20 mg/kg, po measured up to 24 hrs by LC-MS/MS analysis; format: ADME, organism-based; conditions: in vivo
[13] = Toxicity in BALB/c mouse assessed as pathological alterations in left femora at 70 mg/kg, po administered once daily for 7 days and measured on day 15; format: organism-based; conditions: in vivo, 168 h, time 7 day
KG-1 = experiment: Growth inhibition human KG-1 cells after 72 hrs by resazurin or MTT assay; format: functional; how it was run: as §1
[14] = Toxicity in BALB/c mouse assessed as pathological alterations in lung at 70 mg/kg, po administered once daily for 7 days and measured on day 15; format: organism-based; conditions: in vivo, 168 h, time 7 day
[15] = Toxicity in BALB/c mouse assessed as monocytes at 70 mg/kg, po administered once daily for 7 days and measured on day 15 by flow cytometric analysis; format: organism-based; conditions: in vivo, 168 h, time 7 day
[16] = Toxicity in BALB/c mouse assessed as B cells at 70 mg/kg, po administered once daily for 7 days and measured on day 15 by flow cytometric analysis; format: organism-based; conditions: in vivo, 168 h, time 7 day
[17] = Growth inhibition human PL-21 cells after 72 hrs by resazurin or MTT assay; format: functional, PL21; how it was run: as §1
[18] = Half life in Sprague-Dawley rat at 20 mg/kg, po measured up to 24 hrs by LC-MS/MS analysis; format: ADME, organism-based; conditions: in vivo
[19] = Volume of distribution at steady state in Sprague-Dawley rat at 5 mg/kg, iv measured up to 24 hrs by LC-MS/MS analysis; format: ADME, organism-based; conditions: in vivo, read-out: Vdss
[20] = AUC in Sprague-Dawley rat at 5 mg/kg, iv measured up to 24 hrs by LC-MS/MS analysis; format: ADME, organism-based; set-up: route intravenous, dose 5 mg/kg, time <=24; conditions: in vivo
[21] = Toxicity in BALB/c mouse assessed as infiltration of inflammatory cells at 70 mg/kg, po administered once daily for 7 days and measured on day 15; format: organism-based; conditions: in vivo, 168 h, time 7 day
[22] = Toxicity in BALB/c mouse assessed as granulocytes at 70 mg/kg, po administered once daily for 7 days and measured on day 15 by flow cytometric analysis; format: organism-based; conditions: in vivo, 168 h, time 7 day
[23] = Effect on total STAT1 level in human MV4-11 cells at 1 to 5 times of GI50 concentration after 2 hrs by Western blot analysis; format: ADME, cell-based; conditions: mv4-11, 2 h
[24] = biological target: Protein kinase C theta type (Homo sapiens, UniProt Q04759); experiment: Inhibition of human full length PKCtheta using histone H1 as substrate incubated for 40 mins in presence of [gamma-33P]-ATP by scintillation counting method
How it was run: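 IC50 measured in a contracted radiometric kinase assay with ATP at the experimentally determined Km(ATP) of each kinase. Apparent Ki was derived by Cheng-Prusoff: Ki = IC50/(1+[ATP]/Km(ATP)).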

NB-4 = experiment: Growth inhibition human NB4 cells after 72 hrs by resazurin or MTT assay; format: functional; how it was run: as §1
HT-29 = experiment: Growth inhibition human HT-29 cells after 72 hrs by resazurin or MTT assay; format: functional; how it was run: as §1

Chain of Protein kinase C theta type (Q04759 whole entry): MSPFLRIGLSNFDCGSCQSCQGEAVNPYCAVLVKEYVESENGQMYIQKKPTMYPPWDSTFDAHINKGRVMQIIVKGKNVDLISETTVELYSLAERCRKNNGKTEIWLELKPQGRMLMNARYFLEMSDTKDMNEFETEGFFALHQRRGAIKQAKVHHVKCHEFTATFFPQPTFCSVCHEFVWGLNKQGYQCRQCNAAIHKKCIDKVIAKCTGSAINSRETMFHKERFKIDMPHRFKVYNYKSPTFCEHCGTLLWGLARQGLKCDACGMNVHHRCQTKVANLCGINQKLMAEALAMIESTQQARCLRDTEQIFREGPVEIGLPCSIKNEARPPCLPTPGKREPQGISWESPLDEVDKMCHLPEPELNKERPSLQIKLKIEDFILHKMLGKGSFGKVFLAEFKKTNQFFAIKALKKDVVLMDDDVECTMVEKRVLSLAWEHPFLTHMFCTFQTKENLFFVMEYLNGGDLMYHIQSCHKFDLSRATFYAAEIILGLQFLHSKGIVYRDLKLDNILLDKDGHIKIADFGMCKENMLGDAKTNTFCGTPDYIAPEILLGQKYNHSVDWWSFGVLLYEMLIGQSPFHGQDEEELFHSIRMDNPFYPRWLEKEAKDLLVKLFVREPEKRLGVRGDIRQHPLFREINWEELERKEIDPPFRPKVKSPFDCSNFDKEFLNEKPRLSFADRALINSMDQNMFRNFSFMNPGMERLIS
Chain of Glycogen synthase kinase-3 alpha (P49840 whole entry): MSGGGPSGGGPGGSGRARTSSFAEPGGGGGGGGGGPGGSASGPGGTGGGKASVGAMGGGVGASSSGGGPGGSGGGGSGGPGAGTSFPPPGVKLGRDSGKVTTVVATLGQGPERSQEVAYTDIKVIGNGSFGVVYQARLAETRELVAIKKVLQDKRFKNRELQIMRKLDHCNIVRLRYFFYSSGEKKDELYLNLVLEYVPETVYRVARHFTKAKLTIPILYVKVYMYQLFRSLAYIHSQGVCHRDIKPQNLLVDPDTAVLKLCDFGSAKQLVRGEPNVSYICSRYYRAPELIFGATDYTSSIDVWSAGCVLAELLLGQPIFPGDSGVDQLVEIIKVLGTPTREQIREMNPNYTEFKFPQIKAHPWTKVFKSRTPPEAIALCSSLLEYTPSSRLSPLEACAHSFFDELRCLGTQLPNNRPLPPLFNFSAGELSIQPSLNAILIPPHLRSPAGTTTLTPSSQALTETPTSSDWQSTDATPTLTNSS
Chain of CDK8/Cyclin C (P49336 whole entry): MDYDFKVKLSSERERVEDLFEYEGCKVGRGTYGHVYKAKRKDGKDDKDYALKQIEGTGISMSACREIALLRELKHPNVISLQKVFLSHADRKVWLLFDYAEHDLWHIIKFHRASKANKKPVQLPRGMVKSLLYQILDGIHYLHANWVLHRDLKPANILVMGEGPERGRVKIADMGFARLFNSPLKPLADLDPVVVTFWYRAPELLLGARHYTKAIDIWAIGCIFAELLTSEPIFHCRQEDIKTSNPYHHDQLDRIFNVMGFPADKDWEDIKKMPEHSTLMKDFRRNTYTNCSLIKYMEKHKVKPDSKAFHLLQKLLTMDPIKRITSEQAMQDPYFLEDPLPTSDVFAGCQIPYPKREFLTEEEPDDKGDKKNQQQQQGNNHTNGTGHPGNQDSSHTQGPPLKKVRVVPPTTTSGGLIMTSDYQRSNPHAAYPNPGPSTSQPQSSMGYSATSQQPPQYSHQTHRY
Chain of CDK8/Cyclin C (P24863 whole entry, further chain): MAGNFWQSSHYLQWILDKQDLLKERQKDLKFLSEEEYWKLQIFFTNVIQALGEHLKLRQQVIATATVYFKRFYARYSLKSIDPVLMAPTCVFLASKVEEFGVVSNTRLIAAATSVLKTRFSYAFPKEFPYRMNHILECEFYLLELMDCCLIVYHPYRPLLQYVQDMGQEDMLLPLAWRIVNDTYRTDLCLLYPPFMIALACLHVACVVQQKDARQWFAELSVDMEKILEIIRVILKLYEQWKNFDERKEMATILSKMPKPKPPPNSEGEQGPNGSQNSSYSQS

For `Cn1cc(-c2ccc(-c3cncc(Cl)c3N3CCC4(CCNC4=O)CC3)cc2)cn1`, the Cmax [1] was 10.6 µM, the GI50 (MCF7) was greater than 50 µM and the Activity [2] was “Non-Toxic”. For the same compound, the GI50 (HL-60) was greater than 50 µM, the GI50 (HCT-116) was 46.2 µM and the bioavailability [3] was 41%. The Activity [4] was “Toxic”, the Activity [5] was “Toxic” and the GI50 (T47D) was 15.1 µM. The pKi [6] was 6.64, the GI50 (Kasumi 1) was 37 µM and the pKi (CDK8/Cyclin C) was 8.05. It also gave a GI50 (U-937) of 22.4 µM, a GI50 (MDA-MB-453) of 43.1 µM and an AUC at 24 h [7] of 17.5 µM·h. The clearance [8] was 20 mL/min/kg, the Activity [9] was “Toxic” and the GI50 (MV4-11) was 0.03 µM. The Activity [10] was “Non-Toxic”, the GI50 (KG-1a) was 32.71 µM and the Activity [11] was “Toxic”. For the same compound, the Tmax [12] was 1.33 h, the Activity [13] was “Toxic” and the GI50 (KG-1) was 19.98 µM. For the same compound, the Activity [14] was “Toxic”, the Activity [15] was “Non-Toxic” and the Activity [16] was “Non-Toxic”. It also gave a GI50 [17] of 13.8 µM, a half-life [18] of 4.24 h and a Vd [19] of 1.38 L/kg. The AUC at 24 h [20] was 10.5 µM·h, the Activity [21] was “Toxic” and the Activity [22] was “Non-Toxic”. The Activity [23] was “Non-Toxic”, the pKi [24] was 7.21 and the GI50 (NB-4) was greater than 50 µM. It also gave a GI50 (HT-29) of 48.6 µM.
For `O=C1NCCC12CCN(c1c(Cl)cncc1-c1cc3ccccc3o1)CC2`, the Cmax [1] was 14.4 µM, the GI50 (MCF7) was greater than 50 µM and the Activity [2] was “Non-Toxic”. For the same compound, the GI50 (HL-60) was 35.3 µM, the GI50 (HCT-116) was 40.6 µM and the bioavailability [3] was 38%. The Activity [4] was “Non-Toxic”, the Activity [5] was “Non-Toxic” and the GI50 (T47D) was 16.2 µM. The pKi [6] was 7.89, the GI50 (Kasumi 1) was greater than 50 µM and the pKi (CDK8/Cyclin C) was 7.85. For the same compound, the GI50 (U-937) was 1.36 µM, the GI50 (MDA-MB-453) was 23.3 µM and the AUC at 24 h [7] was 14.6 µM·h. For the same compound, the clearance [8] was 23.2 mL/min/kg, the Activity [9] was “Non-Toxic” and the GI50 (MV4-11) was 0.36 µM. For the same compound, the Activity [10] was “Non-Toxic”, the GI50 (KG-1a) was 19.55 µM and the Activity [11] was “Non-Toxic”. The Tmax [12] was 2.75 h, the Activity [13] was “Non-Toxic” and the GI50 (KG-1) was 7.13 µM. For the same compound, the Activity [14] was “Non-Toxic”, the Activity [15] was “Non-Toxic” and the Activity [16] was “Non-Toxic”. The GI50 [17] was 25.4 µM, the half-life [18] was 2.24 h and the Vd [19] was 1.11 L/kg. The AUC at 24 h [20] was 9.7 µM·h, the Activity [21] was “Non-Toxic” and the Activity [22] was “Non-Toxic”. For the same compound, the Activity [23] was “Non-Toxic”, the pKi [24] was 6.96 and the GI50 (NB-4) was 40.8 µM. It also gave a GI50 (HT-29) of 44.2 µM.
